# In article PMC4539048 (Science translational medicine, 2015):
# Columns and labels:
# [1] = system: P. falciparum parasites; experiment: Drug combination, fixed-ratio isobologram method; assay type: cell-based; conditions: artemisinin derivatives, OZ439, chloroquine, piperaquine, pyronaridine, mefloquine, lumefantrine, atovaquone, proguanil, P218, pyrimethamine
# [2] = Plasma protein binding, rat; assay type: in vitro ADME
# [3] = Intravenous pharmacokinetics in monkeys and dogs; assay type: in vivo; conditions: male (dogs), female (monkeys), macaque (monkeys), beagle (dogs), monkey, dog, plasma
# Summary of the method: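 Male beagle dogs and female macaque monkeys received a single intravenous dose. Blood was collected into anticoagulant tubes and plasma was separated by centrifugation. Parent compound and metabolites were quantified by LC/MS. Typically 2–6 animals were used per study, with standard deviation given where n>2.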
# [4] = Plasma protein binding, dog; assay type: in vitro ADME
# [5] = target: CYP2C8 (Homo sapiens, UniProt P10632); experiment: Metabolism by individual human CYP enzymes; assay type: in vitro ADME; conditions: CYP2C8 Supersomes
# Sequence of CYP2C8 (P10632 whole entry): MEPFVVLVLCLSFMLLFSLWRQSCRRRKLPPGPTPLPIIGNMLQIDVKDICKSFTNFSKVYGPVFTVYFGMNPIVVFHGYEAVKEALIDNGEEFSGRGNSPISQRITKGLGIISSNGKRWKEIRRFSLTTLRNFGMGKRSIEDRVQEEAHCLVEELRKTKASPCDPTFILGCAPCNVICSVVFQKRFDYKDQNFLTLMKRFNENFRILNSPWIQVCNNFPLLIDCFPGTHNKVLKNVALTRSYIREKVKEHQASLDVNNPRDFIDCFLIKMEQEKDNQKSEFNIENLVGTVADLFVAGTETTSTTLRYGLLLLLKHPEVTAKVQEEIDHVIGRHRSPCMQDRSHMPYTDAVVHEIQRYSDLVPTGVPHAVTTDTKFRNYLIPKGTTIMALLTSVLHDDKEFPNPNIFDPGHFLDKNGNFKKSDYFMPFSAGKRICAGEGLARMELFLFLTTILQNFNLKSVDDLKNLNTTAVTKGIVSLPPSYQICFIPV
# [6] = Chemical and physical stability; assay type: physicochemical
# [7] = Caco-2 permeability; assay type: in vitro ADME; conditions: human, Caco-2
# [8] = system: Caco-2 cell monolayers; experiment: Caco-2 permeability; assay type: in vitro ADME
# [9] = system: G6PD-deficient human red blood cells; assay type: in vivo, NOD-SCID mice; conditions: blood type A- G6PD-deficient human red blood cells
# [10] = target: pig DHODH (Sus scrofa, UniProt F1S3B0); experiment: DHODH inhibition, DCIP spectrophotometric assay; assay type: biochemical
# Sequence of pig DHODH (F1S3B0 1-395): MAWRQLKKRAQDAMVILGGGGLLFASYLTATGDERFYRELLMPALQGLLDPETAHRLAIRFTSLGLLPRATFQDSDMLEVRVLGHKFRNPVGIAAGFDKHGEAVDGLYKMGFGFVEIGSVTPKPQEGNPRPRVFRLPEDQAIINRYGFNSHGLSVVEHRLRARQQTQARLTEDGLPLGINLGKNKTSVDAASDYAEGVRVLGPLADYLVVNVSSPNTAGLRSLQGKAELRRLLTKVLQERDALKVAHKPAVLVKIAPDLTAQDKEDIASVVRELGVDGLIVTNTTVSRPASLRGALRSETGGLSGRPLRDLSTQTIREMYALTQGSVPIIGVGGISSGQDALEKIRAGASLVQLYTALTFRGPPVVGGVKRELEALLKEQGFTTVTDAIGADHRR
# [11] = system: P. falciparum stage V oocyst; experiment: Oocyst formation in mosquitoes
compound,measurement,setting,value
"Cc1cc(Nc2ccc(S(F)(F)(F)(F)F)cc2)n2nc(C(C)(F)F)nc2n1 [DSM265, 2-(1,1-difluoroethyl)-5-methyl-[N-[4-(pentafluorosulfanyl)phenyl]1,2,4]triazolo[1,5-a]pyrimidin-7-amine]",interaction with other antimalarials,[1],additive
same,fraction unbound,[2],0.023
same,half-life,[3],10 to 45 h
same,fraction unbound,[4],0.006
same,extent of metabolism,[5],0.032 μL/min/pmol CYP
same,stability of solutions subjected to simulated sunlight,[6],degradation
same,chemical stability in the solid state,[6]; 30°/65% relative humidity for up to 24 months,chemically stable
same,Papp A→B,[7],> 30 ×10⁻⁶ cm/s
same,BCS classification,[8]; from high permeability and low aqueous solubility,BCS Class II
same,substrate for Pgp and BCRP,[8]; with verapamil and fumitremorgin C,not a substrate
same,hemolytic toxicity,[9],not hemolytic
same,IC50,[10],> 98.7 µM
same,inhibition at 1 µg/mL,"[11]; Plasmodium falciparum, read-out: inhibition of oocyst formation",38%
same,inhibition of oocyst formation at unbound concentration,[11]; at 0.001 μg/mL unbound (human plasma fraction unbound),38% at 0.001
